From PubChem
AHR act = human AHR activation | activation, % at 5 µM | 320,000 compounds, 2.5% hits | P35869 | AHR-responsive luciferase reporter cells, luminescence; in the data active means activation above about 47%
Target sequence (P35869 whole entry, looked up): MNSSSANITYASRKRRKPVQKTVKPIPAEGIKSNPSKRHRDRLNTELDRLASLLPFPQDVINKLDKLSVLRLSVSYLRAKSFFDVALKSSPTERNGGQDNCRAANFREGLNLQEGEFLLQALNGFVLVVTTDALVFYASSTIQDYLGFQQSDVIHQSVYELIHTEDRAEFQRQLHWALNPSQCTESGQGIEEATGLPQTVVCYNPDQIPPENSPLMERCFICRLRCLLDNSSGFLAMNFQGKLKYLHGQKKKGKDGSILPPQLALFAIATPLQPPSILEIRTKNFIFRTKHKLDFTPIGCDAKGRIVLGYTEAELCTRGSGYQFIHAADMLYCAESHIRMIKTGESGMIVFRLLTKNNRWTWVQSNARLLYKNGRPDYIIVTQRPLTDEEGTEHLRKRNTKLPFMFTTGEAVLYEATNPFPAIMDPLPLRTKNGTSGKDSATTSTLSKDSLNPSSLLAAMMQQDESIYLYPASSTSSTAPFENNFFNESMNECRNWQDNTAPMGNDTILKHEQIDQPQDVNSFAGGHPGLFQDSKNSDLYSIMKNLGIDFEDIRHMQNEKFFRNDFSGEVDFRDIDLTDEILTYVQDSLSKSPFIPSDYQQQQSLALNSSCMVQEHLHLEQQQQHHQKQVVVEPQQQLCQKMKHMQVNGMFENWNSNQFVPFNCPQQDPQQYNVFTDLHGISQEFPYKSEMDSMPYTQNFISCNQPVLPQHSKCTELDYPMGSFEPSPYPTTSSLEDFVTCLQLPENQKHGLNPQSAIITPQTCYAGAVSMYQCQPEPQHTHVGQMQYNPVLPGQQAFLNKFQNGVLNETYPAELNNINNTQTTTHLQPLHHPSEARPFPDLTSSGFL
UCH37 inh = inhibitors of human deubiquitinating enzyme UCH37 | inhibition, % (test concentration not listed) | 330,000 compounds, 0.33% hits | purified proteasome/UCH37, Ub-AMC cleavage fluorescence | Q9Y5K5 | AID 588478;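 active means mean inhibition over replicate wells above about 20%, limit read from the data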
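Material: human UCH37 enzyme supplied as purified proteasome complex. Measure: % inhibition of Ub-AMC cleavage fluorescence. Medium: pH 7.4 Tris-HCl (50 mM) with ovalbumin, ATP-MgCl2, DTT. Times: 30 min preincubation with enzyme, 25 min cleavage at room temperature. Detection: AMC fluorescence intensity at 355/460 nm.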
Arrestin-AP2 inh = inhibitors of human beta-arrestin and AP2 interaction | 340,000 compounds, 0.31% hits | inhibition, % at 10 µM | FITC-arrestin peptide / GST-AP2 beads, flow cytometry; AP2 beta2 appendage carries R879A mutation;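 active means inhibition above a set limit, near 3 SD of compounds lacking own fluorescence, cut at about 54% in these data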
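System: GST-AP2 R879A glutathione beads. Medium: PBS with 0.05% Tween 20 and 0.1% BSA. Also added: FITC-arrestin peptide, 50 nM. Incubation: 12 min plus 1 h, RT. Measured by: high-throughput flow cytometry of beads, ex 488, em 535 nm. Evaluation: percent drop in bead-associated FITC signal.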
A3G deaminase = APOBEC3G (human) deaminase inhibition | Q9HC16 | recombinant A3G, ssDNA deamination FAM/TAMRA fluorescence | inhibition, % at 20 µM | 330,000 compounds, 0.28% hits | AID 493012;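 active means inhibition of at least 40% at 20 µM, with no more than 30% in the related APOBEC3A deaminase screen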
PolyA inh = inhibitors of polyadenylation in S. cerevisiae | activity score, % at 12 µM | S. cerevisiae SKY197-pL101 polyadenylation reporter, beta-gal luminescence; efflux-impaired pdr1/pdr3 knockout yeast; score 100 = 6 SD above DMSO | 300,000 compounds, 0.02% hits;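 active means lowest replicate activity score at least 50, where 100 means six control SD above control mean; inconclusive means lowest score under 50 but half or more replicates reach 50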;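 further: yeast exposed to compound for 9 h at 30 °C; higher score means more reporter readthrough which indicates perturbed polyadenylation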
A3A deaminase = human APOBEC3A DNA deaminase inhibition | inhibition, % at 20 µM | 330,000 compounds, 0.41% hits | P31941 | AID 493011 | recombinant A3A, FAM/TAMRA ssDNA deamination fluorescence;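 active means at least 40% inhibition at 20 µM here, with at most 30% in a related deaminase screen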
Numbers stand for hits; 0 = inactive; ? = inconclusive; - = no result given. Rows were chosen to be rich in hits. Some 3.4% of all compounds tested hit in one or more screens of this group.

SMILES | AHR act | UCH37 inh | Arrestin-AP2 inh | A3G deaminase | PolyA inh | A3A deaminase
Cc1onc(-c2c(Cl)cccc2Cl)c1C(=O)NC(=S)Nc1sc2c(c1C(N)=O)CCC(C)C2 (configuration not stated) | 0 | - | - | 0 | 0 | 0
COc1cc(CNCCc2ccc(S(N)(=O)=O)cc2)ccc1OCC(=O)NC(C)(C)C | 49.0 | 0 | 0 | 0 | 0 | 0
COc1ccccc1C=NNC(=O)c1cc2c(OC)c(OC)ccc2[nH]1 | - | 0 | - | - | - | -
Cc1cc(Cl)ccc1C(=O)C1CCCN(C(=O)c2snnc2C)C1 (configuration not stated) | 0 | 0 | 0 | 0 | 55 | 0
O=C(COC(=O)c1ccccn1)c1ccc(Br)cc1 | 0 | 0 | 0 | 0 | 0 | 0
COC(=O)c1cc(OC)c(OC)cc1NC(=O)c1cc(-c2ccccc2)nc2ccccc12 | 0 | 0 | 0 | 0 | 0 | 0
COc1ccc(C(=O)ON=C2C(=O)N(C)c3ccccc32)cc1 | - | 0 | - | - | - | -
COc1cc(/C=C2\SC(=S)N(NC(=O)c3ccccc3O)C2=O)ccc1O | 0 | 0 | 0 | 0 | ? | 0
O=C(Nc1ccccc1Cl)c1csc(-c2cccnc2)n1 | 48 | 0 | 0 | 0 | 0 | 0
CCOc1ccc(Br)cc1C(=O)N/N=C/c1cccnc1 | 67 | - | 0 | 0 | 0 | 0
O=C(Cn1c(SCC(=O)NC2CCCC2)nnc1-c1ccncc1)Nc1ccc2c(c1)OCO2 | 66 | 0 | 0 | 0 | 0 | 0
CC(C)(C)NN=C1CC(c2ccccc2)Oc2ccccc21 (configuration not stated) | - | 0 | - | - | - | -
O=S(=O)(NN=Cc1cccnc1)c1ccccc1 | - | 0 | - | - | - | -
O=C(Nn1c(-c2ccccc2)nc2ccccc2c1=O)c1ccco1 | 58 | 0 | 0 | 0 | 0 | 0
O=C(NN1C(=O)/C(=C/c2ccc(O)c([N+](=O)[O-])c2)SC1=S)c1ccccc1Cl | 0 | 24 | 0 | 0 | 0 | 0
Cc1ccc(/C=N/N2C(=O)c3ccccc3NC2c2ccc(C)cc2)cc1 (configuration not stated) | 50.5 | - | 0 | 0 | 0 | 0
CC(=O)Nc1cccc(/C(C)=N/Nc2nc3ccccc3s2)c1 | 61 | - | 0 | 0 | 0 | 0
COc1ccc(OC)c(NC(=O)CSc2nnc(-c3ccco3)n2-c2ccccc2)c1 | 0 | 0 | 0 | 0 | 0 | 0
Cc1ccc2c(c1)C(c1ccccc1)N(C(=O)c1ccc(Br)o1)CC(=O)N2 (configuration not stated) | 0 | 0 | - | 0 | 0 | 0
CC(=NNC(=O)c1ccc(Br)o1)C(C)C | - | 0 | - | - | - | -
COc1ccc2c(OC)cc(-c3ccccc3)nc2c1 | 70 | 0 | 0 | 0 | 0 | 0
COc1cc(C=NNS(=O)(=O)c2ccc3ccccc3c2)ccc1OCc1ccc(C(=O)O)cc1 | - | 0 | - | - | - | -
CCc1ccc(NC(=O)CC(C)=NNC(=O)COc2ccc(C)cc2Br)cc1 | - | 0 | - | - | - | -
O=C(NN=C/C=C\c1ccc([N+](=O)[O-])cc1)c1cccnc1 | - | 0 | - | - | - | -
CC1CCN(c2nc3nonc3nc2Nc2ccc(F)cc2)CC1 | 50 | 0 | 0 | 0 | 0 | 0
SMILES | AHR act | UCH37 inh | Arrestin-AP2 inh | A3G deaminase | PolyA inh | A3A deaminase
O=C1c2ccccc2NC(c2ccc(-c3cccc(F)c3)o2)N1O (configuration not stated) | 47 | 0 | 0 | 0 | - | 0
Clc1ccc(N2CCN(N=Cc3ccncc3)CC2)cc1 | - | 0 | - | - | - | -
CCOC(=O)C1=C(C)N=c2sc(=Cc3ccc(OCC(=O)O)cc3)c(=O)n2C1c1ccc(OC(C)C)cc1 (configuration not stated) | - | 0 | - | - | - | -
Cc1sc2ncnc(NCc3cccnc3)c2c1C | 61 | 0 | 0 | 0 | 0 | 0
CCOC(=O)c1ccc(-n2ccnc2)c(NC(=O)c2ccc(Cl)cc2)c1 | 53 | 0 | 0 | 0 | 0 | 0
COc1cc(OC)c(OC)cc1C=Nn1c(C)nnc1C | - | 0 | - | - | - | -
OCCCNc1nc(-c2ccc(Cl)cc2)nnc1-c1ccccc1 | 64.4 | 0 | 0 | 0 | 0 | 0
NNc1nc2c(F)cccc2s1 | 67 | 0 | 0 | 0 | 0 | 0
O=C(CN1CCCN(S(=O)(=O)c2ccc(Br)s2)CC1)Nc1ccc(Cl)cc1 | 0 | 0 | 0 | 0 | 0 | 0
CCOC(=O)c1c(C)[nH]c(C)c1C(=O)Cn1nnc(-c2ccccc2C)n1 | 49 | 0 | 0 | 0 | 0 | 0
COC(=O)c1ccc(Oc2nc3c(c(=O)n(C)c(=O)n3C)n2CCC(C)C)cc1 | 0 | 0 | 0 | 0 | 0 | 0
Cc1ccc(NC(=O)Nc2cccc(C)n2)c(C)c1 | 56.3 | 0 | 0 | 0 | 0 | 0
O=C(NN=Cc1ccc(OC(=O)c2cccc(Br)c2)cc1)c1cccnc1 | - | 0 | - | - | - | -
O=C(CNC(=O)c1ccco1)N=Nc1c(O)n(CCc2ccccc2)c2ccccc12 | 59 | 0 | 0 | 0 | 0 | 0
CCN(CC)c1ccc(Nc2nc(-c3cccnc3)cs2)cc1 | 0 | 0 | 0 | 0 | 0 | 0
CCCOc1ccc(-c2cc(C(=O)NCC3CCCO3)c3ccccc3n2)cc1 (configuration not stated) | 51 | - | 0 | 0 | 0 | 0
O=C(NCCCN1CCOCC1)C(=O)NN=Cc1c2ccccc2cc2ccccc12 | - | 0 | - | - | - | -
COc1cccc(/C=N/Nc2cc(N3CCOCC3)ncn2)c1O | 47.5 | - | 0 | 0 | 0 | 0
COCCCNC(=O)CN(Cc1ccccc1)S(=O)(=O)c1ccccc1 | 0 | 0 | 0 | 0 | 0 | 0
Clc1nc(-c2cccnc2)nc2scc(-c3ccccc3)c12 | 68 | 0 | 0 | 0 | 0 | 0
O=C(CNC(=O)c1cccc(Br)c1)NN=Cc1ccc2c(c1)OCO2 | - | 0 | - | - | - | -
O=[N+]([O-])c1ccc(NN=Cc2cccnc2)nc1 | - | 0 | - | - | - | -
COc1cccc(NC(=O)c2oc3ccccc3c2NC(C)=O)c1 | 0 | 0 | 0 | 0 | 0 | 0
CC(C)n1nnnc1SCC(=O)Nc1ccc2c(c1)OCO2 | 56 | 0 | 0 | 0 | 0 | 0
Cc1ccsc1/C=N/Nc1nc2ccccc2s1 | 71 | - | 0 | 0 | 0 | 0
SMILES | AHR act | UCH37 inh | Arrestin-AP2 inh | A3G deaminase | PolyA inh | A3A deaminase
Cc1ccc2nc(SCC(=O)Nc3ccc(F)cc3F)[nH]c2c1 | 71 | 0 | 0 | 0 | 0 | 0
COC(=O)c1c(-c2cccnc2)csc1NC(=O)c1cc(C)on1 | 68 | 0 | 0 | 0 | 0 | 0
O=[N+]([O-])c1ccc(NN=Cc2cn(Cc3ccc(F)cc3)c3ccccc23)nc1 | - | 0 | - | - | - | -
CCOc1ccccc1N=NC1C(=O)N(C(N)=S)N=C1C (configuration not stated) | 65 | 0 | 0 | 0 | 0 | 0
CC1CCCN(c2cc(N(C)CCO)c([N+](=O)[O-])c3nonc23)C1 (configuration not stated) | 0 | 22 | 0 | 0 | 0 | 0
O=C1Nc2ccccc2O/C1=C\c1ccccc1Br | 53.2 | 0 | 0 | 0 | 0 | 0
Oc1ccccc1-c1csc(-c2ccccc2)n1 | 69 | 0 | 0 | 0 | 0 | 0
O=C(c1ccccc1)c1ccc(N2CCOCC2)cc1 | - | - | 0 | - | - | -
CNC(=O)CSc1nnnn1-c1cc(C)ccc1C | 0 | 0 | 0 | 0 | 0 | 0
CCc1nnc(SCC(=O)Nc2ccc3c(c2)OCO3)n1CC | 50 | 0 | 0 | 0 | 0 | 0
